We go through six compounds from ChEMBL document CHEMBL1641569, “Synthetic conjugates of genistein affecting proliferation and mitosis of cancer cells” (Bioorg Med Chem, 2011).

Activity calls are given as the source filed them. No cut-off for these calls is given here.

For experiment [1], the system named is HCT-116. Nature of the experiment: Cytotoxicity against human HCT116 cells after 72 hrs by MTT assay. The format is functional, cell-based. The settings on record: HCT-116, 72 h.
The subject of experiment [2] is HCT-116. The experiment is described as follows: Inhibition of mitosis in human HCT116 cells assessed as mitotic index at 20 uM after 24 hrs by fluorescence assay. Type of experiment: functional. In outline:
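Cells treated 24 h, collected as for cell cycle analysis, cytospun, fixed in cold methanol, stained with 3 µM DAPI; mitotic cells counted among 1000 cells under 40× objective. Mean ± SD from three independent experiments.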

Experiment [3] deals with HCT-116. Nature of the experiment: Cell cycle arrest in human HCT116 cells assessed as accumulation at G2/M phase at 5 to 20 uM after 24 hrs by propidium iodide staining-based flow cytometry. The format is functional. Put shortly:
(§1)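 Subconfluent cultures exposed continuously to compound; floating and trypsinized adherent cells pooled, PBS-washed, fixed in ice-cold 70% ethanol 30 min, RNase (100 µg/mL) treated, stained with propidium iodide, DNA content measured by flow cytometry to give G1, S, G2/M, apoptotic (sub-G1) and polyploid fractions. Experiments repeated at least twice.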

For experiment [4], the system named is HCT-116. The experiment is described as follows: Cell cycle arrest in human HCT116 cells assessed as accumulation at G2/M phase after 24 hrs by propidium iodide staining-based flow cytometry. The format is functional. In outline: as §1

Consider `CC(=O)O[C@@H]1C=C[C@H](OCCOc2cc(O)c3c(=O)c(-c4ccc(O)cc4)coc3c2)O[C@H]1C`, for which the IC50 in the experiment on HCT-116 [1] turned out to be 9.32 µM. The Activity in the experiment with HCT-116 [2] was 1.3. The outcome in the experiment on HCT-116 [3] was inactive.

Regarding `CC(=O)O[C@@H]1C=C[C@H](OCCCCCOc2cc(O)c3c(=O)c(-c4ccc(O)cc4)coc3c2)O[C@H]1C`, the concentration for half-maximal inhibition (IC50) with HCT-116 [1] turned out to be 8.08 µM. In addition, the results for the Activity with HCT-116 [2] and with HCT-116 [4] were 3.5 and “Dose-dependent effect”, respectively.

Compound `O=c1c(-c2ccc(O)cc2)coc2cc(OCCCCCO)cc(O)c12` registered an IC50 in the experiment on HCT-116 [1] of 6.92 µM. Further, the Activity in the experiment on HCT-116 [2] was 3. Besides, in the experiment with HCT-116 [3], the result was inactive.

For `O=c1c(-c2ccc(O)cc2)coc2cc(OCCO)cc(O)c12`, in the experiment with HCT-116 [1], the IC50 amounted to 25 µM.

In turn, `CCCO[C@H]1C=C[C@@H](OC(C)=O)[C@H](C)O1` registered a 50% inhibitory concentration (IC50) in the experiment on HCT-116 [1] of 550 µM.

In the case of `CC(=O)OC[C@H]1O[C@H](OCCCCCOc2cc(O)c3c(=O)c(-c4ccc(O)cc4)coc3c2)C=C[C@@H]1OC(C)=O`, the IC50 in the experiment with HCT-116 [1] amounted to 8.45 µM. Besides, the Activity with HCT-116 [2] was 5.2; in the experiment on HCT-116 [4], “Dose-dependent effect”.
